# Test results: ChEMBL document CHEMBL4765345, “Design, synthesis, and biological evaluation of dual targeting inhibitors of histone deacetylase 6/8 and bromodomain BRPF1” (Eur J Med Chem, 2020)
# How the values were obtained:
# [1] = tested on: HL-60; test: Antiproliferative activity against human HL60 assessed as reduction in cell growth at 20 uM by CellTiter-non radioactive cell proliferation assay; assay type: functional
# [2] = tested on: HL-60; test: Antiproliferative activity against human HL60 assessed as reduction in cell growth at 50 uM by CellTiter-non radioactive cell proliferation assay; assay type: functional
# Summary of the method: (§1)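 HL60 cells plated at 5000 per well and given inhibitor or DMSO vehicle immediately. Compounds diluted from 200x DMSO stocks; three replicates per concentration. Growth read by CellTiter 96 Aqueous (MTS) assay. GI50 is the concentration cutting metabolically active cells by 50% versus DMSO control, taken from absorbance against log concentration.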
# [3] = tested on: THP-1; test: Antiproliferative activity against human THP-1 assessed as reduction in cell growth at 1 uM by CellTiter-non radioactive cell proliferation assay; assay type: functional
# [4] = tested on: HL-60; test: Antiproliferative activity against human HL60 assessed as reduction in cell growth at 1 uM by CellTiter-non radioactive cell proliferation assay; assay type: functional
# [5] = tested on: THP-1; test: Antiproliferative activity against human THP-1 assessed as reduction in cell growth at 20 uM by CellTiter-non radioactive cell proliferation assay; assay type: functional
# [6] = tested on: THP-1; test: Antiproliferative activity against human THP-1 assessed as reduction in cell growth at 100 uM by CellTiter-non radioactive cell proliferation assay; assay type: functional
# [7] = tested on: HL-60; test: Antiproliferative activity against human HL60 assessed as reduction in cell growth at 100 uM by CellTiter-non radioactive cell proliferation assay; assay type: functional
# [8] = Chemical stability of the compound in standard cellular assay conditions measured after 4 days; assay type: physicochemical; settings: 96 h; time 4 day
# Summary of the method: (§2)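 Compounds were incubated at 37 °C in DMEM (cellular assay conditions) or in PBS pH 7.4 (in vitro assay conditions) for various times up to 4 days. The parent compound and any hydrolysis products were detected and quantified by HPLC.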
# [9] = biological target: T1, Histone deacetylase 8 (Homo sapiens, UniProt Q9BY41); test: Inhibition of human recombinant HDAC8 using H2N-Arg-His-Lys(Ac)-Lys(Ac)-AMC as substrate after 90 mins by fluorescence based micro plate assay
# T1 sequence (Q9BY41 whole entry): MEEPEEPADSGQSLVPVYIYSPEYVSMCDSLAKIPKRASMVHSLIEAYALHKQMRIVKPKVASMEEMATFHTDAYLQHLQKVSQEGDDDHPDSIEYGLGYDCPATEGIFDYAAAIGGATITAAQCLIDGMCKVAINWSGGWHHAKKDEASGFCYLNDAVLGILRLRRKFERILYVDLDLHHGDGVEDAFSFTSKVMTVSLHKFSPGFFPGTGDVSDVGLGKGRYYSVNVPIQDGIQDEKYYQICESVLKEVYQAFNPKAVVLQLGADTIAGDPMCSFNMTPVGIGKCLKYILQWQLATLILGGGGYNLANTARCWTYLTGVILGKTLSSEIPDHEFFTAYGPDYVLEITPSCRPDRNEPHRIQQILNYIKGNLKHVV
# [10] = biological target: Histone deacetylase 1 (Homo sapiens, UniProt Q13547); test: Inhibition of recombinant human HDAC1 using Z-(Ac)Lys-AMC as substrate after 90 mins by fluorescence based micro plate assay
# Summary of the method: (§3)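 Recombinant human HDAC1 or HDAC6 incubated 90 min at 37 °C with 10.5 μM ZMAL (Z-(Ac)Lys-AMC) and increasing inhibitor concentrations, using a homogeneous fluorescence assay. Fluorescence read at Ex 390/Em 460 nm.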
# [11] = biological target: T2, Peregrin (Homo sapiens, UniProt P55201); test: Binding affinity to BRPF1 (unknown origin) by Isothermal titration calorimetry
# T2 sequence (P55201 whole entry): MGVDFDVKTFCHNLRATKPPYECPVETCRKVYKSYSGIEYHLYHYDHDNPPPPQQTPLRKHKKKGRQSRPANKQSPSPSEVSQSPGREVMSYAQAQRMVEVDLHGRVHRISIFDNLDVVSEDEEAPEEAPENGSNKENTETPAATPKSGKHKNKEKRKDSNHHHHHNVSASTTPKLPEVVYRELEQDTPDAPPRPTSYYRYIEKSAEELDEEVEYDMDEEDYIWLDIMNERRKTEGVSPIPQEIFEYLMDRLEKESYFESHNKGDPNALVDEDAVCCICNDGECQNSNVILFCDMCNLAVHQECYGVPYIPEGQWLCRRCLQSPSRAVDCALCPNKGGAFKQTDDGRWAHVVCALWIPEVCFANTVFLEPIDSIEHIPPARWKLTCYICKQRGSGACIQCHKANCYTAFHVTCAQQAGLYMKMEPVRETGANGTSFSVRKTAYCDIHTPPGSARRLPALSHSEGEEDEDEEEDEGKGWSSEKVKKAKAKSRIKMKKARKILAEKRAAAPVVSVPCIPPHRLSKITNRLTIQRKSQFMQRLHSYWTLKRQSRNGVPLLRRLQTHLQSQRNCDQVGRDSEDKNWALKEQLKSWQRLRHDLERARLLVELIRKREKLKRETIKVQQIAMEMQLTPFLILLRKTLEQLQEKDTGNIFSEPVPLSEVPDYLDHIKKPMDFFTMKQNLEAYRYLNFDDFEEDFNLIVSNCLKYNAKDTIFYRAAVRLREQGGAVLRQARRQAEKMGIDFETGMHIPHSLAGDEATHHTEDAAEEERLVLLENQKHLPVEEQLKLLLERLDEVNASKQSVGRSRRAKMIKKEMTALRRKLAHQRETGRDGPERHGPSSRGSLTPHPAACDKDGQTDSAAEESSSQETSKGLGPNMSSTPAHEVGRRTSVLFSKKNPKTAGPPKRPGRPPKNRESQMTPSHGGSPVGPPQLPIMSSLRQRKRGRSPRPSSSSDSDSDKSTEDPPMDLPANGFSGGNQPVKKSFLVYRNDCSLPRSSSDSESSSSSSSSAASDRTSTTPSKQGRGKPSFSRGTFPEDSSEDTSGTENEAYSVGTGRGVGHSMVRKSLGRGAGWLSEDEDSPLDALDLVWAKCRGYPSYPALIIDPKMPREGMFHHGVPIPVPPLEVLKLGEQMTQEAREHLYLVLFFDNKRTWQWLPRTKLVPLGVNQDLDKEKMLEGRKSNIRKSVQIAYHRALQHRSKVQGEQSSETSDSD
# Summary of the method: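 Isothermal titration calorimetry with recombinant BRPF1 (200–400 μM) in the injection syringe titrated into ligand (20–40 μM) in the sample cell. Kd was fitted from the titrations and reported with its P99 interval.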
# [12] = Stability of the compound in phosphate buffer at pH 7.4 measured after 4 days; assay type: physicochemical; settings: pH 7.4, 96 h, time 4 day; summary of the method: as §2
# [13] = biological target: T3, Protein deacetylase HDAC6 (Homo sapiens, UniProt Q9UBN7); test: Inhibition of recombinant human HDAC6 using Z-(Ac)Lys-AMC as substrate after 90 mins by fluorescence based micro plate assay; summary of the method: as §3
# T3 sequence (Q9UBN7 whole entry): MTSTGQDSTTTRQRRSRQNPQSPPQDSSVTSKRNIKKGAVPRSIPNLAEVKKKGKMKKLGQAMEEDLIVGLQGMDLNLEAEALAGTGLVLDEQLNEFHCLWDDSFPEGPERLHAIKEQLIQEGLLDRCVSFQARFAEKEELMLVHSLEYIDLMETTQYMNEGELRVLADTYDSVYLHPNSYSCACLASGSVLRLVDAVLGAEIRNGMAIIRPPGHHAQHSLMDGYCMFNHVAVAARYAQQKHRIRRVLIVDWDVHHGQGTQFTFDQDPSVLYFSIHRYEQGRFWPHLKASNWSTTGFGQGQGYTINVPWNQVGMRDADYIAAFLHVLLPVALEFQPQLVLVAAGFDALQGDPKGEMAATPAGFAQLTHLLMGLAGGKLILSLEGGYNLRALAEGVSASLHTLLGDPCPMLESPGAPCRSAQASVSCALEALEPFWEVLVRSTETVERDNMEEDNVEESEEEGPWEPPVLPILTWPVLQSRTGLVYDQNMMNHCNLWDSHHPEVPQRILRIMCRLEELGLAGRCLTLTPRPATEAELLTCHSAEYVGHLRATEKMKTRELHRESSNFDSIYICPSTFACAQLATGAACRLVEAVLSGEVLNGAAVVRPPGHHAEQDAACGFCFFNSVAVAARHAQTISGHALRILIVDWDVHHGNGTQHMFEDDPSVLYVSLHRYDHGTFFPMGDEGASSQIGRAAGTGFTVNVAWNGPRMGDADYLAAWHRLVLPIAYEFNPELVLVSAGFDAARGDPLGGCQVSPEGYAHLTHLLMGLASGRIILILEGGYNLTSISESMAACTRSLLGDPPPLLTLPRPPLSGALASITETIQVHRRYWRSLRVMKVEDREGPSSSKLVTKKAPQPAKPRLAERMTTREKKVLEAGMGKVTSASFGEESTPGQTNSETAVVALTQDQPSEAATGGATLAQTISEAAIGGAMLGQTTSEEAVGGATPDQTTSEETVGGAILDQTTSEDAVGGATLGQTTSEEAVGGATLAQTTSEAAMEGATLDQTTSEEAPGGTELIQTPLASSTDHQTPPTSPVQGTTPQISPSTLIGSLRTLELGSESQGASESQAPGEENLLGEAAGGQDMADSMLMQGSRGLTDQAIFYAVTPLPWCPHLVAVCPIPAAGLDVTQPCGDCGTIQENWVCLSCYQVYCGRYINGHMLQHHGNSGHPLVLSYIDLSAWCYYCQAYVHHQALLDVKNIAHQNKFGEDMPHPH
# [14] = tested on: HEK293; test: (§4) Cytotoxicity against human HEK293 assessed as reduction in cell viability incubated for 24 hrs by AlamarBlue assay; assay type: cell-based; settings: hek293, 24 h
# Summary of the method: (§5)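 HEK293 cells were grown at 37 °C under 5% CO2 in DMEM with 10% FCS and 5 mM glutamine and seeded at 1.5 x 10³ cells per well. Compound at 50 μM was added at once. After 24 h AlamarBlue was added for another 21 h, and fluorescence was read at Ex 560/Em 590 nm. Triplicates over three independent experiments.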
# [15] = tested on: THP-1 (Homo sapiens); test: Antiproliferative activity against human THP-1 assessed as reduction in metabolically active cells by CellTiter-non radioactive cell proliferation assay
# [16] = tested on: HL-60; test: Antiproliferative activity against human HL60 assessed as reduction in cell growth at 4 uM by CellTiter-non radioactive cell proliferation assay; assay type: functional; summary of the method: as §1
# [17] = tested on: THP-1; test: Antiproliferative activity against human THP-1 assessed as reduction in cell growth at 4 uM by CellTiter-non radioactive cell proliferation assay; assay type: functional
# [18] = as §4; assay type: cell-based; settings: HEK293 cells, read-out: INH; summary of the method: as §5
# [19] = biological target: T4, Protein deacetylase HDAC6 (Homo sapiens) (UniProt Q9UBN7); test: Inhibition of recombinant human HDAC6 at 1 uM using Z-(Ac)Lys-AMC as substrate after 90 mins by fluorescence based micro plate assay; summary of the method: as §3
# T4 sequence (whole entry): T3 sequence (Q9UBN7 whole entry)
# [20] = biological target: T4, Protein deacetylase HDAC6 (Homo sapiens); test: Inhibition of recombinant human HDAC6 at 10 uM using Z-(Ac)Lys-AMC as substrate after 90 mins by fluorescence based micro plate assay; summary of the method: as §3
# [21] = Inhibition of HDAC (unknown origin); set-up: species or system Homo sapiens
# Histone deacetylase 1, sequence (Q13547 whole entry): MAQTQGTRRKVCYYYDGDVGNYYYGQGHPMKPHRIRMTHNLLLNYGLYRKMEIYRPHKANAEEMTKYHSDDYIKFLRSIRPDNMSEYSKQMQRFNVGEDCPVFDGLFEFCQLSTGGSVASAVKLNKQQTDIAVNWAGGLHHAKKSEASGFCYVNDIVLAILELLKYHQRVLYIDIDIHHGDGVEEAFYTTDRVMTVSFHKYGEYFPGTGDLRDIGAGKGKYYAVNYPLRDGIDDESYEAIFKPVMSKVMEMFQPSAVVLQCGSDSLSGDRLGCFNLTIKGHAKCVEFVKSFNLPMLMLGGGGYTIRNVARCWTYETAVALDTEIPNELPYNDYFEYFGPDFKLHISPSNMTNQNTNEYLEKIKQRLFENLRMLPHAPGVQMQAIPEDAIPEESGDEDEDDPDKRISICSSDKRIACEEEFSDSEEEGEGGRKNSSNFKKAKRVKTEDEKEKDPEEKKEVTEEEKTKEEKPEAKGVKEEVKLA
Structure (SMILES),inhibition at 20 µM [1] [%],inhibition at 1 µM [3] [%],inhibition at 1 µM [4] [%],inhibition at 20 µM [5] [%],inhibition at 100 µM [6] [%],inhibition at 100 µM [7] [%],IC50 [9] [nM],IC50 [10] [nM],Kd ([11]; read-out: Kd) [nM],inhibition at 4 µM [16] [%],also measured
Cc1cc2cc(NC(=O)c3ccc(S(=O)(=O)Nc4ccc5c(c4)cc(C)c(=O)n5C)cc3)ccc2n(C)c1=O,55,0,20,84,73,–,–,–,–,–,inhibition at 50 µM [2]: 48%
Cc1cc2cc(NS(=O)(=O)Cc3ccc(C(=O)NO)cc3)ccc2n(C)c1=O,0,0,5,8,89,27,360,545,1500,–,Stabilty [8]: Stable; Stabilty [12]: Stable; IC50 [13]: 152 nM
COC(=O)c1ccc(OC)c(S(=O)(=O)Nc2ccc3c(c2)cc(C)c(=O)n3C)c1,44,–,–,101,102,66,–,–,–,39,Activity [14]: Non-Toxic; GI50 [15]: 5500 nM; inhibition at 4 µM [17]: 40%
COc1ccc(C(=O)NO)cc1NCc1ccc(OCCCCC(=O)Nc2ccc3c(c2)cc(C)c(=O)n3C)cc1,0,–,–,0,–,0,956,5200,4080,0,cytotoxicity at 24 h [18]: 15%; inhibition [19]: 50%; inhibition [20]: 68%
O=C(CCCCCCOc1ccccc1C(=O)Nc1ncnc2[nH]cnc12)NO,–,–,–,–,–,–,–,–,–,–,IC50 [21]: 260 nM; Kd [11]: 2700 nM
